Legend:
[1] = test system: HCT-116; assay: Induction of apoptosis in human HCT-116 cells assessed as late apoptosis at 0.5 uM incubated for > 6 hrs by annexin V/PI staining based analysis (Rvb=6.12%); format: functional
[2] = test system: HCT-116; assay: Induction of apoptosis in human HCT-116 cells assessed as necrosis cells at 0.5 uM incubated for > 6 hrs by annexin V/PI staining based analysis (Rvb=0.55%); format: functional
[3] = test system: HCT-116; assay: Induction of apoptosis in human HCT-116 cells assessed as viable cells at 1 uM incubated for > 6 hrs by annexin V/PI staining based analysis (Rvb=90.04%); format: functional; details: read-out: Activity
[4] = biological target: SRSF protein kinase 1 (Homo sapiens) (UniProt Q96SB4); assay: Inhibition of SRPK1 (unknown origin) at 123 nM in the presence of ATP by Kinome scan method relative to control; details: time > 6.0 hrs
[5] = biological target: Tyrosine-protein kinase ABL1 (Homo sapiens) (UniProt P00519); assay: Inhibition of ABL1 (unknown origin) at 100 nM in the presence of ATP by Kinome scan method relative to control
[6] = biological target: Aurora kinase B (Homo sapiens) (UniProt Q96GD4); assay: Inhibition of AURKB (unknown origin) at 100 nM in the presence of ATP by Kinome scan method relative to control
[7] = biological target: Cyclin-dependent kinase 5/CDK5 activator 1 (Homo sapiens) (UniProt Q00535+Q15078); assay: Inhibition of CDK5/p25 (unknown origin) at 1000 nM in the presence of ATP by Kinome scan method relative to control; format: protein-complex assay
[8] = biological target: Casein kinase I isoform alpha (Homo sapiens) (UniProt P48729); assay: Inhibition of CSNK1A1 (unknown origin) at 1000 nM in the presence of ATP by Kinome scan method relative to control
[9] = biological target: Fibroblast growth factor receptor 1 (Homo sapiens) (UniProt P11362); assay: Inhibition of FGFR1 (unknown origin) at 1000 nM in the presence of ATP by Kinome scan method relative to control
[10] = biological target: Interleukin-1 receptor-associated kinase 4 (Homo sapiens) (UniProt Q9NWZ3); assay: Inhibition of IRAK4 (unknown origin) at 1000 nM in the presence of ATP by Kinome scan method relative to control
[11] = biological target: Mitogen-activated protein kinase 14 (Homo sapiens) (UniProt Q16539); assay: Inhibition of MAPK14 (unknown origin) at 1000 nM in the presence of ATP by Kinome scan method relative to control
[12] = biological target: Mitogen-activated protein kinase 8 (Homo sapiens) (UniProt P45983); assay: Inhibition of MAPK8 (unknown origin) at 100 nM in the presence of ATP by Kinome scan method relative to control
[13] = biological target: Serine/threonine-protein kinase Nek1 (Homo sapiens) (UniProt Q96PY6); assay: Inhibition of NEK1 (unknown origin) at 1000 nM in the presence of ATP by Kinome scan method relative to control
[14] = biological target: Serine/threonine-protein kinase Nek2 (Homo sapiens) (UniProt P51955); assay: Inhibition of NEK2 (unknown origin) at 100 nM in the presence of ATP by Kinome scan method relative to control
[15] = biological target: Serine/threonine-protein kinase PLK1 (Homo sapiens) (UniProt P53350); assay: Inhibition of PLK1 (unknown origin) at 1000 nM in the presence of ATP by Kinome scan method relative to control
[16] = biological target: cAMP-dependent protein kinase catalytic subunit alpha (Homo sapiens) (UniProt P17612); assay: Inhibition of PRKACA (unknown origin) at 1000 nM in the presence of ATP by Kinome scan method relative to control
[17] = biological target: Protein kinase C theta type (Homo sapiens) (UniProt Q04759); assay: Inhibition of PRKCQ (unknown origin) at 1000 nM in the presence of ATP by Kinome scan method relative to control
[18] = biological target: Protein kinase C theta type (Homo sapiens) (UniProt Q04759); assay: Inhibition of PRKCQ (unknown origin) at 100 nM in the presence of ATP by Kinome scan method relative to control
[19] = biological target: Proto-oncogene tyrosine-protein kinase receptor Ret (Homo sapiens) (UniProt P07949); assay: Inhibition of RET (unknown origin) at 1000 nM in the presence of ATP by Kinome scan method relative to control
[20] = biological target: Rho-associated protein kinase 1 (Homo sapiens) (UniProt Q13464); assay: Inhibition of ROCK1 (unknown origin) at 100 nM in the presence of ATP by Kinome scan method relative to control
[21] = test system: HCT-116; assay: Induction of cell cycle arrest in human HCT-116 cells assessed as S phase at 0.5 uM incubated for 6 hrs by flow cytometry analysis (Rvb=39.3%); format: functional
[22] = test system: HCT-116; assay: Induction of cell cycle arrest in human HCT-116 cells assessed as G2/M phase at 10 uM incubated for 6 hrs by flow cytometry analysis (Rvb=25.8%); format: functional
[23] = test system: HCT-116; assay: Induction of cell cycle arrest in human HCT-116 cells assessed as S phase at 10 uM incubated for 6 hrs by flow cytometry analysis (Rvb=39.3%); format: functional
[24] = test system: HCT-116; assay: Induction of cell cycle arrest in human HCT-116 cells assessed as G2/M phase at 0.1 uM incubated for 24 hrs by flow cytometry analysis (Rvb=17.9%); format: functional
[25] = test system: HCT-116; assay: Induction of cell cycle arrest in human HCT-116 cells assessed as sub G0/G1 phase at 1 uM incubated for 24 hrs by flow cytometry analysis (Rvb=2.5%); format: functional
[26] = test system: HCT-116; assay: Induction of cell cycle arrest in human HCT-116 cells assessed as sub G0/G1 phase at 5 uM incubated for 24 hrs by flow cytometry analysis (Rvb=2.5%); format: functional
[27] = Stability of compound in tissue culture medium assessed as remaining parent compound at 5.44 uM incubated for 6 hrs; format: physicochemical; details: read-out: Stability
[28] = Stability of compound in tissue culture medium assessed as remaining parent compound at 5.30 uM incubated for 48 hrs; format: physicochemical; details: read-out: Stability
[29] = biological target: Dual specificity protein kinase CLK1 (Homo sapiens) (UniProt P49759); assay: Inhibition of CLK (unknown origin) in human HCT-116 cells assessed as induction in alternative splicing effect in S6K skipped exon /canonical form incubated for 6 hrs by RT-PCR analysis; format: cell-based; details: dose 0.2-5 µM
Summary of the method: (§1)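 Cells exposed to graded T3 concentrations for 6 h (chosen to avoid cytotoxicity), with a DMSO vehicle control. Total RNA was reverse-transcribed with oligo-dT primers. Targeted splice or conjoined-gene products were quantified by real-time qPCR or by targeted next-generation sequencing. Conjoined-gene isoform expression was normalized to a sequenced housekeeping gene.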

[30] = biological target: Dual specificity protein kinase CLK1 (Homo sapiens) (UniProt P49759); assay: Inhibition of CLK (unknown origin) in human HCT-116 cells assessed as induction in alternative splicing effect in MRPS10-GUCA1B level incubated for 6 hrs by RT-PCR analysis; format: cell-based; details: dose 0.2-5 µM; summary of the method: as §1
[31] = biological target: Dual specificity tyrosine-phosphorylation-regulated kinase 1A (Homo sapiens, UniProt Q13627); assay: Inhibition of DYRK1A (unknown origin) using ULight-MBP peptide as substrate incubated for 10 mins in presence of ATP incubated for 45 mins by LANCE Ultra kinase assay

Chain of Protein kinase C theta type (Homo sapiens) (Q04759 whole entry, looked up): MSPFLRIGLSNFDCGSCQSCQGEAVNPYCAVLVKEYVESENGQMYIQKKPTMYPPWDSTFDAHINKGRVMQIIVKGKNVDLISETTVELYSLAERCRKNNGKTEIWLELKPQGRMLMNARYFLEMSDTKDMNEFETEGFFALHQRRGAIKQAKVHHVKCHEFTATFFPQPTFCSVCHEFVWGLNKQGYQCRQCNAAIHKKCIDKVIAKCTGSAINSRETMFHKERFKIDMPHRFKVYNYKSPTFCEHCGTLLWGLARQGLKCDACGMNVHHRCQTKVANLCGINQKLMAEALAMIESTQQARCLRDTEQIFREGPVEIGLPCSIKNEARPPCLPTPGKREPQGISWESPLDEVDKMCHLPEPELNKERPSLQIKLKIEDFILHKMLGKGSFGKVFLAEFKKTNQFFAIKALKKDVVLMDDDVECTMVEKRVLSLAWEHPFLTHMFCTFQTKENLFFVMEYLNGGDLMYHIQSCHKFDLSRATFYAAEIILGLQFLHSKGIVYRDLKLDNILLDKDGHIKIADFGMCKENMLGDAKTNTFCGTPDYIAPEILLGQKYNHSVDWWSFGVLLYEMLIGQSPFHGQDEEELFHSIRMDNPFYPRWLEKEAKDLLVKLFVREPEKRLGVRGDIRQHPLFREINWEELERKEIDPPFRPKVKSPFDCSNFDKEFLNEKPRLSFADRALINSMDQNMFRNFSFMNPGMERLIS
Chain of Dual specificity protein kinase CLK1 (Homo sapiens) (P49759 whole entry, looked up, canonical isoform): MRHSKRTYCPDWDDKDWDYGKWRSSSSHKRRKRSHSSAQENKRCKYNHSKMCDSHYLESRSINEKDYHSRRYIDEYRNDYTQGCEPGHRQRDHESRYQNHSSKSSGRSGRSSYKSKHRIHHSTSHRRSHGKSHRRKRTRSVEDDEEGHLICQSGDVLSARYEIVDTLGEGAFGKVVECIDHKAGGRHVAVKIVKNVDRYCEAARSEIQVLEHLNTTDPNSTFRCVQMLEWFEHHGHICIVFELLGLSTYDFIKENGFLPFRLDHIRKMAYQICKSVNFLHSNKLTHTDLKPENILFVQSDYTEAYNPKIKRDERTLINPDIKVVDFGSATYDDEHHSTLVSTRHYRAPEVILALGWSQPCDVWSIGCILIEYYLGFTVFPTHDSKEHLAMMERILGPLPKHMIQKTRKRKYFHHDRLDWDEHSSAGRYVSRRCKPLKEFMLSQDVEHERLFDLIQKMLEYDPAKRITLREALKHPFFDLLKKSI
Chain of Proto-oncogene tyrosine-protein kinase receptor Ret (Homo sapiens) (P07949 whole entry): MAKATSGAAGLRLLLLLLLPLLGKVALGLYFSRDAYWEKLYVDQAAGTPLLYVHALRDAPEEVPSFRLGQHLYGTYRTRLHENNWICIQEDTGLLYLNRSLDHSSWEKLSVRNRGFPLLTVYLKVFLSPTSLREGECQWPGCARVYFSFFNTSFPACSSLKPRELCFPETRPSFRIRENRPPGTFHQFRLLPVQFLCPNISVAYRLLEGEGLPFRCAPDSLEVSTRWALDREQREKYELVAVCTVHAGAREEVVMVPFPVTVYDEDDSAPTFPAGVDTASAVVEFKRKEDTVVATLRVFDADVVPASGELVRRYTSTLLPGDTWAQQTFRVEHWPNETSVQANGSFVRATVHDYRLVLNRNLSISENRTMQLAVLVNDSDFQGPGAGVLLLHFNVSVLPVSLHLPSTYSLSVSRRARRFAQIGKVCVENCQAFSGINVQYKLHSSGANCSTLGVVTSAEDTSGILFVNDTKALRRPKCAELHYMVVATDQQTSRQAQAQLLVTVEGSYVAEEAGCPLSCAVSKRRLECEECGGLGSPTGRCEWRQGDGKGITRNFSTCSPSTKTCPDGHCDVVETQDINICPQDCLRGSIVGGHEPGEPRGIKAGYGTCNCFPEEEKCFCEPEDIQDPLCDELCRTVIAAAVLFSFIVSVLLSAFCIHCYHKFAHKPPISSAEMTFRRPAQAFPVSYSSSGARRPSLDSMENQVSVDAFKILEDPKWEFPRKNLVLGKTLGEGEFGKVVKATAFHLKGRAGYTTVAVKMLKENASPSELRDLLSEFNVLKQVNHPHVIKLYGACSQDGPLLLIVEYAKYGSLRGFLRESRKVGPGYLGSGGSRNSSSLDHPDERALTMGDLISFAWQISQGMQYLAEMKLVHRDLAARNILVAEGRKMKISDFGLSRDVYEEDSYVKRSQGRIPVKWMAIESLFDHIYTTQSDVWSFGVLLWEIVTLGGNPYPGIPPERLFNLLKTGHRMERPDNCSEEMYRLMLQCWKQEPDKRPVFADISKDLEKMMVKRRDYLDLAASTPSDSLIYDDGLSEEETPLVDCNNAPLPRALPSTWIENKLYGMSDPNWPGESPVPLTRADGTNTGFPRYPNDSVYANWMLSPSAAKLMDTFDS
Chain of Mitogen-activated protein kinase 8 (Homo sapiens) (P45983 whole entry): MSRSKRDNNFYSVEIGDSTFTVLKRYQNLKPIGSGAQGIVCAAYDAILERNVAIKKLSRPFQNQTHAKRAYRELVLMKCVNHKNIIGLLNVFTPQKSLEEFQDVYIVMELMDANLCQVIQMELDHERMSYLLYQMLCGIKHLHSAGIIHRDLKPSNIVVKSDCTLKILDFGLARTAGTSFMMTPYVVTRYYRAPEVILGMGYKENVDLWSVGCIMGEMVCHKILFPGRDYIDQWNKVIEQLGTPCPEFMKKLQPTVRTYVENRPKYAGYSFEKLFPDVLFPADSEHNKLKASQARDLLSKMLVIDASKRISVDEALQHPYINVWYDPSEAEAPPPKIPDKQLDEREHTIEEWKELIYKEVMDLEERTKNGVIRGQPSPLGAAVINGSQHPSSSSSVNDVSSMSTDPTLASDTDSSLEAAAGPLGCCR
Chain of Tyrosine-protein kinase ABL1 (Homo sapiens) (P00519 whole entry): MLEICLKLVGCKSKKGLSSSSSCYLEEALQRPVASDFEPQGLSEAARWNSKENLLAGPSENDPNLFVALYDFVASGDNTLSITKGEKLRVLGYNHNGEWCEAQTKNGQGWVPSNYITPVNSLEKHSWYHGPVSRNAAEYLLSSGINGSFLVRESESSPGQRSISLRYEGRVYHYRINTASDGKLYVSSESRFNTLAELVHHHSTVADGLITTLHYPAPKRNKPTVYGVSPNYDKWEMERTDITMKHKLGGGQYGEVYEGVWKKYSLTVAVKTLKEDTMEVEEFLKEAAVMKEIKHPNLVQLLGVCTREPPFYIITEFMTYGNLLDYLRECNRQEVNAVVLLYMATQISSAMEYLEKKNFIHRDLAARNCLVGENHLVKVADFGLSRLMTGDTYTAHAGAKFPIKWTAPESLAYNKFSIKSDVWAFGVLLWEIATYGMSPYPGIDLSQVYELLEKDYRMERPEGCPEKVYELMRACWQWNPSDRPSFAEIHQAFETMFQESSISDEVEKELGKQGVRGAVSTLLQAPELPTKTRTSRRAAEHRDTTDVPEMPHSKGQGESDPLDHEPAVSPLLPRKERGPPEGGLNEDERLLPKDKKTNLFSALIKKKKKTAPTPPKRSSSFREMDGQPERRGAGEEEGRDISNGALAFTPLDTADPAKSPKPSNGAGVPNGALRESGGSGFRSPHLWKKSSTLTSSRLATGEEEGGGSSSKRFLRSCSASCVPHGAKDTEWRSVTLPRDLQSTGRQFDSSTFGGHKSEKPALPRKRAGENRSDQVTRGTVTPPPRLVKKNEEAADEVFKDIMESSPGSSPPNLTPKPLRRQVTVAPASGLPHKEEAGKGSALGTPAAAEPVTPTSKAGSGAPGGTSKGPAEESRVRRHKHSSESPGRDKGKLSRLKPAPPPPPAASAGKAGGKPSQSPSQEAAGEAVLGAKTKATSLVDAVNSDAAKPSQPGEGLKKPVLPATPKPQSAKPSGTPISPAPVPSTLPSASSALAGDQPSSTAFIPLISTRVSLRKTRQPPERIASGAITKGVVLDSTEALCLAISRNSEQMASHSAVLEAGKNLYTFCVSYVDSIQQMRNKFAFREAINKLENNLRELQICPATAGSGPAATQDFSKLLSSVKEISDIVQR
Chain of SRSF protein kinase 1 (Homo sapiens) (Q96SB4 whole entry): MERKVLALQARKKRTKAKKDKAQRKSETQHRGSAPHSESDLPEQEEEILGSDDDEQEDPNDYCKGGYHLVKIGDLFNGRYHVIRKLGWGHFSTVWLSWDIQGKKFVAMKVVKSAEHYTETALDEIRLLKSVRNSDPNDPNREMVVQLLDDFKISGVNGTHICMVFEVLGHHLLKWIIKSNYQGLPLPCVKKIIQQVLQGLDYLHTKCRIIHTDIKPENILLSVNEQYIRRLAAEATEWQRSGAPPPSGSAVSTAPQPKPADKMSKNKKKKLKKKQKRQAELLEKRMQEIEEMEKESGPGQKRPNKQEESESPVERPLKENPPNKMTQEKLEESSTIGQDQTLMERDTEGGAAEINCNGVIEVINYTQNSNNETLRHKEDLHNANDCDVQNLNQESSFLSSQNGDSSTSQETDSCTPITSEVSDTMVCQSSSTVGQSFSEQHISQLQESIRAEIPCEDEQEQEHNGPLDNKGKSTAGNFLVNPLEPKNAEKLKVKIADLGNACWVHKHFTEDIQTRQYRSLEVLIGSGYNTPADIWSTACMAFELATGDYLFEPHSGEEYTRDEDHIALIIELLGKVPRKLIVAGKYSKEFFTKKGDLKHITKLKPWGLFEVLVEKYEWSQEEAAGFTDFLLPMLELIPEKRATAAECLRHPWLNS
Chain of Mitogen-activated protein kinase 14 (Homo sapiens) (Q16539 whole entry): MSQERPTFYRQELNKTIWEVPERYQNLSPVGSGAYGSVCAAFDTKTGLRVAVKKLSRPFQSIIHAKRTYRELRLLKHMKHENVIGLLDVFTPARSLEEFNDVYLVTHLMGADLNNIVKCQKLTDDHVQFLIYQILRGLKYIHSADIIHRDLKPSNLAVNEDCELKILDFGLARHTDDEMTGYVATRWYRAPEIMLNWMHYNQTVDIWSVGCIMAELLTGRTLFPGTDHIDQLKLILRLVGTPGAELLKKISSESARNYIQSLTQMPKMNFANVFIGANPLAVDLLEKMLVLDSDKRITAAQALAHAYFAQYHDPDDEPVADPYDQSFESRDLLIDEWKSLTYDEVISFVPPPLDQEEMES

With `CN1CCN(C(=O)C(C)(C)c2ccc(C(=O)Nc3cn4cc(-c5ccncc5)ccc4n3)cc2)CC1` [T3-CLK] the Activity [1] was 6.85%, the Activity [2] was 0.69% and the viability at 1 µM [3] was 88.4%. The inhibition [4] was -3%, the inhibition [5] was 10% and the inhibition [6] was 7%. The inhibition [7] was 1%, the inhibition [8] was -3% and the inhibition [9] was 9%. It also gave an inhibition [10] of 42%, an inhibition [11] of 6% and an inhibition [12] of 5%. The inhibition [13] was 25%, the inhibition [14] was 12% and the inhibition [15] was 2%. The inhibition [16] was 4%, the inhibition [17] was 4% and the inhibition [18] was 5%. The inhibition [19] was -2%, the inhibition [20] was 5% and the Activity [21] was 46.9%. For the same molecule, the Activity [22] was 26.3%, the Activity [23] was 45.3% and the Activity [24] was 20.7%. The Activity [25] was 20.4%, the Activity [26] was 20.9% and the remaining at 6 h, 5.44 µM [27] was 98.9%. The remaining at 48 h, 5.3 µM [28] was 98.7%, the inhibition [29] was “Dose-Dependent Effect” and the inhibition [30] was “Dose-Dependent Effect”. For the same molecule, the IC50 [31] was 0.26 µM.

Source: ChEMBL document CHEMBL5696444 (Nat Commun, 2017)
